Results on two molecules are retold here after PMC7523912 (ACS applied bio materials, 2019).

For series [1], the system named is PDGF-BB mediated proliferation of normal human lung fibroblasts (NHLF). As to the kind of experiment: Inhibition of PDGF-BB mediated proliferation assay. As to conditions: PDGF-BB only samples, CyQuant. The class given is cell-based. Summed up:
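NHLF at passage 3–4 were grown in DMEM with 10% FBS and 1% penicillin/streptomycin. Cells were seeded at 10,000/well, recovered overnight, then starved 6 h in 0.5% FBS. PDGF-BB was given as 1:2 serial dilutions from 100 to 1.56 ng/mL, alone or with 500 nM free aptamer, 100 μM diluent PA, or apt-PAN (500 nM aptamer-PA, 100 μM total PA). CyQuant Direct was read at 24 and 48 h, normalised to growth-factor-only wells, with three independent experiments, mean ± SD.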

The conditions of series [2]: no reference or method printed; cited from earlier work.
Series [3] concerns the target platelet-derived growth factor-BB (UniProt P01127 82-190). Kind of series: BLI.

*: point of attachment. Palmitoyl = CCCCCCCCCCCCCCCC(=O)*

Chain of platelet-derived growth factor-BB (P01127 82-190): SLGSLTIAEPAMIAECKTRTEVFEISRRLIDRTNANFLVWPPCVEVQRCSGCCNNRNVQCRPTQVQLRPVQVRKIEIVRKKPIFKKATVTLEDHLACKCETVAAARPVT

On to “PDGF-BB: Platelet derived growth factor-BB”, for which the “increase in total DNA, after 48 hours” value in series [1] is “more than two-fold”. Moreover, the isoelectric point in series [2] is 9.8.

B1: diluent peptide amphiphile (palmitoyl-V3A3E3), as self-assembled nanofibers (peptide)
peptide: Palmitoyl-VVVAAAEEE-NH2
A word on the koff: it is the rate constant with which the complex falls apart. By kon is commonly meant the rate constant with which the complex forms. A low value points to slow association. On to B1, for which, in series [3], the koff was determined as 0.000498 s⁻¹ and the kon was found to be 1080 M⁻¹ s⁻¹.
